NS3 helicase inh: inhibitors of Hepatitis C virus NS3 helicase | NS3 helicase DNA unwinding, Cy5 molecular beacon fluorescence | inhibition, % at 10.9 µM | hit rate 0.56% among 290,000;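 active means inhibition above the mean of all tested compounds plus 3 SD, set per campaign, cut at about 35% in these data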;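 further: 0% = DMSO wells and 100% = thioflavine S control wells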
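Measured by: Cy5 fluorescence, 0 and 60 min reads / Assay system: NS3 helicase fragment of HCV / Control set: low DMSO, high thioflavine S at 110 µM / Times: 1 h reaction at 25 °C, ATP-initiated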
SUMO1 PPI mod: modulators of human SUMO1-mediated protein-protein interactions; SUMO1 binding to a labelled peptide, TR-FRET, 1 h; hit rate 0.33% among 360,000; P63165; inhibition, % at 20 µM
MBD2 inh: blocks human MBD2 binding to methylated DNA | Q9UBB5 | TR-FRET, MBD2 binding to methylated oligonucleotide | inhibition, % at 4.4 µM | hit rate 0.31% among 370,000 | AID 686964; in the data active means inhibition above about 13%
DSG3 Ab inh: blocks pemphigus antibody binding to human desmoglein-3. hit rate 0.48% among 310,000. P32926. binding (percent of control), % at 10 µM. DSG3-coupled beads, scFv-anti-DSG3-GFP binding, flow cytometry; stronger effect = lower value;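 active means binding more than 3 SD below its plate's average and above zero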
DNMT1 block: inhibitors of human DNMT1. hit rate 0.83% among 360,000. DNMT1 molecular beacon, Hinp1I cleavage, fluorescence. inhibition (reported as % activation of signal), % at 10 µM; in the data active means inhibition above about 50%
Target sequence (P26358 504-1616 limits assumed): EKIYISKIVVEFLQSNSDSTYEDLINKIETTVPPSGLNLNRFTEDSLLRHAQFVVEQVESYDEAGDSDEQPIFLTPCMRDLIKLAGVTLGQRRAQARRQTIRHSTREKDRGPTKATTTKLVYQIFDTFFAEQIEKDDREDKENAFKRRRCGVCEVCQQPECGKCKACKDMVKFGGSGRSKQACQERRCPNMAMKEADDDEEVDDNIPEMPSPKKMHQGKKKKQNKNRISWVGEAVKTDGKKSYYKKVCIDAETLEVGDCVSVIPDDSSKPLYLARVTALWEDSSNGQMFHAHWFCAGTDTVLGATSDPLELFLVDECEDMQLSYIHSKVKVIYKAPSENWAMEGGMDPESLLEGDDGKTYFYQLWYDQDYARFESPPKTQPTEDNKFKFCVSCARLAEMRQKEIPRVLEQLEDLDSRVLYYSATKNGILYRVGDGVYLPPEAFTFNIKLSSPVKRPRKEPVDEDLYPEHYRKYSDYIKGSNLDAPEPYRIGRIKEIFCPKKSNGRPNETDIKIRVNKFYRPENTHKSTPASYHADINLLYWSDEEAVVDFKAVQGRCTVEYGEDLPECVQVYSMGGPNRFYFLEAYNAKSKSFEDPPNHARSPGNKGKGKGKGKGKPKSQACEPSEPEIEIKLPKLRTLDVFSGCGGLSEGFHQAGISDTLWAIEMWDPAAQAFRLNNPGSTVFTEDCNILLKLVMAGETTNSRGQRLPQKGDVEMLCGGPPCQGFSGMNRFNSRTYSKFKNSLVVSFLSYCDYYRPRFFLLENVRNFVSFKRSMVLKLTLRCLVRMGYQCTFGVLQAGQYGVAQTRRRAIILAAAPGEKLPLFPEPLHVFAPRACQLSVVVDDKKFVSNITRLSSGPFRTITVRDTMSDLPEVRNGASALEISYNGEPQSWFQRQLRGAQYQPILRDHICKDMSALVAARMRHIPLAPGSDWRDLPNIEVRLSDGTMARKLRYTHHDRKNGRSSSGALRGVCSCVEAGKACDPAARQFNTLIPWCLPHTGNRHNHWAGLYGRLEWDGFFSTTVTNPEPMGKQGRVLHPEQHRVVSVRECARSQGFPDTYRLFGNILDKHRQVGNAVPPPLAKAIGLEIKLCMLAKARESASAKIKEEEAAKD
UHRF1 binding: human UHRF1 methylated DNA binding inhibitors | Q96T88 | UHRF1 binding to methylated oligo, TR-FRET | inhibition, % at 4.4 µM | hit rate 0.75% among 370,000 | AID 687016; in the data active means inhibition above about 21%;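 further: UHRF1 SRA domain binding a hemimethylated CpG hairpin DNA probe; 0% = median of test compound wells and 100% = reference inhibitor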
NS3 hel confirm: HCV NS3 helicase inhibition, confirmation assay; shares compounds with NS3 helicase inh; NS3 helicase DNA unwinding, Cy5 molecular beacon fluorescence; inhibition, % at 10.9 µM; hit rate 31% among 1,600;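 active means inhibition above the mean of all tested compounds plus 3 SD, cutoff set per campaign, cut at about 36% in these data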
DNA FID counter: counter-screen for HCV NS3 helicase inhibitors: DNA intercalator displacement; shares compounds with NS3 helicase inh; DNA fluorescent intercalator displacement, fluorescence; hit rate 4% among 1,600; inhibition, % at 7.9 µM;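 further: 0% = vehicle and 100% = reference compound; higher means more displacement of ethidium bromide from the DNA hairpin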
FID counter DR: counter-screen for HCV NS3 helicase inhibitors: DNA intercalator displacement dose response; 120 tested, under 10 active; shares compounds with NS3 helicase inh; fluorescent intercalator displacement from DNA, fluorescence; IC50, µM; call rule not given here
Active calls of the source: *; x = not tested or not shown. Most compounds without a hit are left out; they make up all but 2.5% or so of the library. Unless noted, no stated cut-off is given here; in the data, active means inhibition above about 37%; inactive means the rest.

SMILES	NS3 helicase inh	SUMO1 PPI mod	MBD2 inh	DSG3 Ab inh	DNMT1 block	UHRF1 binding	NS3 hel confirm	DNA FID counter	others
O=C(Cc1cc(=O)[nH][nH]1)N/N=C/C=C/c1ccccc1	40.0*	3.6	-4.7	105.4	-4.0	-4.5	11.8	-21.6
CC1CCCN(C(=O)c2cccc(S(=O)(=O)Nc3cc(C(F)(F)F)ccc3Cl)c2)C1 (stereo not drawn)	44.3*	11.9	2.0	99.1	-0.4	-0.9	57.0*	-38.6
COc1ccccc1NC(=O)Cc1nnc(SCC(=O)Nc2ccc(F)cc2F)n1C	4.7	1.2	-4.5	x	-1.0	0.9	x	x
Cc1ccc(OCc2cc(C(=O)NCCn3cccn3)no2)cc1C	4.1	-3.4	-3.1	89.9	-2.4	0.8	x	x
CC(C)c1ccc(/C=C/c2[nH]c(=O)[nH]c(=O)c2[N+](=O)[O-])cc1	56.2*	2.0	5.5	107.3	8.6	-0.2	52.7*	5.4
Cc1ccccc1NC1c2ccccc2C(=O)N1Cc1ccco1 (stereo not drawn)	41.1*	-2.7	2.8	82.9	-8.5	0.8	-0.7	-3.7
Cc1ccc(-n2c(SCC(=O)O)nc3sc4c(c3c2=O)C(C)CCC4)cc1 (stereo not drawn)	55.4*	6.0	-1.0	89.8	0.4	0.1	65.6*	-14.8
COC(=O)[C@H](CC(C)C)N(Cc1cn(Cc2ccccc2)nn1)S(=O)(=O)c1ccccc1Br	x	x	1.3	x	x	-0.1	x	x
O=C(Nc1ccccc1C(F)(F)F)c1ccccc1Br	-2.8	0.0	0.1	x	0.2	-1.9	x	x
COc1ccc([N+](=O)[O-])cc1NC(=O)C1CCCO1 (stereo not drawn)	5.4	-10.6	0.3	x	1.9	3.0	x	x
CCCCSc1nc2c(cc1C#N)CCC2	4.9	-0.6	-6.1	96.0	3.3	-5.1	x	x
O=C(Cc1cccs1)Nc1nnc(-c2ccncc2)s1	-6.6	-3.5	-0.1	94.7	5.2	0.5	x	x
CCn1cc(C(=O)O)c(=O)c2cnc(N3CCN(C(=S)NC(=O)c4ccccc4)CC3)nc21	-16.4	12.2	-3.8	101.9	-5.2	4.2	x	x
Cc1ccc(/C=C2/SC(=O)NC2=S)o1	52.8*	36.2	x	103.2	40.8	x	38.0*	17.1
Cc1cc(C)nc(OC(C(=O)O)C(OCCc2ccccc2)(c2ccccc2)c2ccccc2)n1 (stereo not drawn)	36.6*	3.2	2.9	116.9	-1.6	-0.5	107.0*	7.8
Cc1ccc(-c2ccc(C3C(C#N)=C(N)Oc4n[nH]c(C)c43)o2)cc1 (stereo not drawn)	39.8*	-11.7	2.9	x	-22.0	-6.7	-24.8	8.5
CC(C)CC(NC(=O)c1ccc(Cl)cc1)C(=O)O (stereo not drawn)	-0.7	0.4	2.2	97.7	3.9	-0.4	x	x
COc1ccc(OCC(O)CNC(=O)c2sccc2Cl)cc1 (stereo not drawn)	44.5*	3.3	0.9	x	1.1	1.0	-8.1	-0.1
O=C(CC(SCc1ccco1)c1ccc(O)cc1)c1cccs1 (stereo not drawn)	69.2*	-6.9	-1.2	104.7	-8.8	0.1	-0.2	-11.1
CCOc1ccc(N(CC(=O)NC2CCCCC2)C(=O)CCC(=O)Nc2ccccn2)cc1	-6.6	4.7	-0.9	122.1	1.1	-2.4	x	x
COc1cccc(C2C(C(=O)c3cc4ccccc4o3)=C(O)C(=O)N2c2cc(C)on2)c1 (stereo not drawn)	41.2*	-25.0	1.5	94.6	-2.6	1.2	105.1*	4.9
Cc1ccnn1Cc1cc(C(=O)O)c2ccccc2n1	10.5	0.4	-0.6	98.6	1.0	1.4	x	x
CCn1nc(C)c(C2C(C#N)=C(N)OC3=C2C(=O)CCC3)c1C (stereo not drawn)	7.9	-2.0	1.7	99.9	2.9	0.6	x	x
CN(C)S(=O)(=O)c1cccc(-c2csc(N/N=C/c3ccco3)n2)c1	35.7	-4.1	3.5	97.8	-17.3	-2.0	x	x
CC1=NN(C(N)=S)C(=O)C1N=Nc1ccc(C)c(Br)c1 (stereo not drawn)	39.5*	-23.7	0.1	102.0	-12.1	-12.2	-18.7	12.9
SMILES	NS3 helicase inh	SUMO1 PPI mod	MBD2 inh	DSG3 Ab inh	DNMT1 block	UHRF1 binding	NS3 hel confirm	DNA FID counter	others
CCN(CC)c1ccc(/C=C(\C#N)c2nc(-c3cccs3)c(NC(C)=O)s2)cc1	45.5*	x	x	x	x	x	-15.2	13.7
COc1ccc(/C=N\NC(=O)c2ccccc2)cc1COc1ccc(F)cc1	46.1*	-14.6	-3.2	102.9	-2.6	0.6	-11.9	-35.0
CN1C(=O)C(Cl)(Cl)C(=O)c2ccccc21	53.4*	-4.8	x	108.8	3.4	x	-15.2	2.8
CCN(CC)S(=O)(=O)c1ccc(OC)c(NC(=O)/C=C/c2ccco2)c1	63.5*	-11.3	-3.1	103.8	-2.1	-0.7	-16.9	-20.0
COc1ccccc1/C=C1\SC(=S)N(NS(=O)(=O)c2ccc(C)cc2)C1=O	41.3*	-17.1	0.5	94.3	2.6	1.0	71.0*	-11.6
CCCCCOC(=O)c1[nH]c2c(c1C)C(=O)CC(c1ccco1)C2 (stereo not drawn)	41.3*	4.9	x	105.2	10.6	x	17.4	0.5
Fc1cccc(Cc2c(-c3cccc(Br)c3)nc3c(Cl)cc(C(F)(F)F)cn23)c1	x	1.1	0.9	x	10.2	0.1	x	x
O=C(c1cccc(S(=O)(=O)Nc2ccccc2Cl)c1)N1CCC1	x	9.1	2.3	106.2	2.0	0.2	x	x
Cc1ccc(C(=O)CCC(=O)N2CCN(c3ccccc3O)CC2)cc1	x	-5.9	1.4	109.0	-4.5	2.3	x	x
CCC(Sc1nc2n[nH]c(C)c2c(=N)n1-c1cc(Cl)ccc1C)C(=O)N1CCOCC1 (stereo not drawn)	1.6	4.3	1.2	120.4	-4.0	2.1	x	x
COc1ccc(Nc2ccnc3ccccc23)cc1	-4.8	-13.7	5.0	104.0	0.3	11.3	x	x
CCOC(=O)c1c(C)c2c(=O)[nH]cnc2n1-c1ccccc1	0.7	2.9	0.9	90.7	-0.6	2.8	x	x
C=CCn1c(SCC(C)=O)nc2scc(-c3ccc(C)o3)c2c1=O	-21.4	-2.1	3.4	108.0	1.1	11.3	x	x
Cc1cccc(C(=O)Nc2ccc(C(=O)N/N=C/c3ccc(C)o3)cc2)c1	40.6*	-3.7	0.5	99.2	0.8	-0.5	-15.7	-20.3
O=C(CSc1nnc(-c2ccc(O)cc2)n1-c1ccccc1)CC(=O)Nc1ccccc1	36.7*	5.3	1.4	118.4	-8.5	4.5	-12.3	-56.7

Screening data from PubChem.
